Reference: PubChem BioAssay AID1451 (NMMLSC, 2008)
The other results are listed elsewhere or left out. Calls of active or inactive are those of the source.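 Rule for the calls: active = inhibition of pump activity above 50%; inactive = the rest.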

Biological target: ATP-dependent translocase ABCB1 (Homo sapiens) (UniProt P08183)
Assay: ABCB1 efflux pump inhibitors, confirmation, cell-based, single point, ABCG2 counter-screen (AID 1451);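 note: 0% = DMSO and 100% = nicardipine full pump inhibition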
Settings: CCRF-Adr cells, JC-1 efflux, flow cytometry; at 6.6 µM; hits give high values
Procedure, shortened: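 Material: ABCB1-expressing CCRF-Adr cells. Quantity: 3 million cells per mL final in well. Reagent: JC-1 fluorescent efflux-pump substrate. Compound: single test-compound dose, 6.6 µM final. Schedule: 10 min exposure, 25 °C. Measured by: flow cytometry, 530 nm emission. Controls: nicardipine as high control, DMSO as low control.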

ATP-dependent translocase ABCB1 (Homo sapiens), sequence (P08183 whole entry, looked up): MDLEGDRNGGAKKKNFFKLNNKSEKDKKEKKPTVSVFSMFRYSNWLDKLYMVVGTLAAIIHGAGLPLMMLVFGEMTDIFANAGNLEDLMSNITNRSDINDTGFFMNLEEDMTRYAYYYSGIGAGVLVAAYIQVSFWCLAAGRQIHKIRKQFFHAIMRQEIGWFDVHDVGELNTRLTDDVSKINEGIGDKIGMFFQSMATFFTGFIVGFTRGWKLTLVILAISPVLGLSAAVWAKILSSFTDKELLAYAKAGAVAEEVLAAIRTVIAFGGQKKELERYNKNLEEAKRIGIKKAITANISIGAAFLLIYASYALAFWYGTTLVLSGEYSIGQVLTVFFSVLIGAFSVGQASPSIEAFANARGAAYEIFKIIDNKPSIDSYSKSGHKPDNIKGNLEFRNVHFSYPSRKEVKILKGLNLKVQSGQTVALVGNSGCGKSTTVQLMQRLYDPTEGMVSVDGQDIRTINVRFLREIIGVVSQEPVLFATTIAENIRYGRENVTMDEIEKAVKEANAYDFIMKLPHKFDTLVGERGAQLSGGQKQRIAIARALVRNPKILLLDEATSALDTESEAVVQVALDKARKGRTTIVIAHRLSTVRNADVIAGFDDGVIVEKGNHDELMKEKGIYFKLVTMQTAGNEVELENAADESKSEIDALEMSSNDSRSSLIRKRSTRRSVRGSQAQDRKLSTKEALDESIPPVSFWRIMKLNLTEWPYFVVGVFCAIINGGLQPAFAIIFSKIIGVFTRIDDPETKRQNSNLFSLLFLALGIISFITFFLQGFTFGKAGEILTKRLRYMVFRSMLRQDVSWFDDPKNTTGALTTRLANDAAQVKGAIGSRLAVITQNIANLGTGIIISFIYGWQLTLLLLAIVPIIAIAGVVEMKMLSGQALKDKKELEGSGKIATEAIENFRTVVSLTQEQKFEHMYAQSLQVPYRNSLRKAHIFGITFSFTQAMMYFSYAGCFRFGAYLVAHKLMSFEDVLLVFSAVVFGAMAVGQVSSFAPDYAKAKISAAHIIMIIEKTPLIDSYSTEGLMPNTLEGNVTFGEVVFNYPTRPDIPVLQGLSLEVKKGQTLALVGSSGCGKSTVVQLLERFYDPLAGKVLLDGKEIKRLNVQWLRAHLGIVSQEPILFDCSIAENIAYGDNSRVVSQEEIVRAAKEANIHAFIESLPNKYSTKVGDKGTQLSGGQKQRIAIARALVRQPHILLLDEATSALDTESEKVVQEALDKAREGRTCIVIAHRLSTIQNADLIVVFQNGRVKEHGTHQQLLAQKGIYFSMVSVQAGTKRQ

Row | Compound | inhibition
1 | C=CCn1c(SCCOc2ccc(OC)cc2)nnc1C(NC(=O)c1ccc(OC)cc1)C(C)C (stereo not drawn) | 23.6% (inactive)
2 | CCN1/C(=C/c2ccc3ccc(C)cc3[n+]2CC)Sc2ccccc21 | -9.15% (inactive)
3 | CCOCC(=O)Nc1sc2c(c1C(=O)OCC)CCCC2 | 2.32% (inactive)
4 | COc1ccc(C)cc1NC(=O)C(Sc1ccccc1)c1ccccc1 (stereo not drawn) | 3.76% (inactive)
5 | O=C(Cc1c[nH]c2ccccc12)N/N=C/c1cccc(F)c1 | -0.99% (inactive)
6 | Cc1ccc(-n2c(SCC(=O)Nc3ncc(Cl)cc3Cl)nc3ccccc32)cc1 | 41.2% (inactive)
7 | Cc1ccc(OCC(O)CN2CCN(CC(O)COc3ccc(C)cc3Cl)CC2)c(Cl)c1 (stereo not drawn) | 17.1% (inactive)
8 | COc1ccc(-n2c(C)cc(C(=O)COC(=O)c3cc(OC)c(OC)cc3NC(=O)c3cccs3)c2C)cc1 | 3% (inactive)
9 | C/C(=N\Nc1ncc(Cl)cc1Cl)c1ccc(S(=O)(=O)NCc2ccco2)cc1 | 1.61% (inactive)
10 | Cc1c(CCOC(=O)CC23CC4CC(CC(C)(C4)C2)C3)sc[n+]1Cc1ccc([N+](=O)[O-])cc1 | 0.26% (inactive)
11 | Cc1cccc2cc(CN(Cc3cccs3)C(c3nnnn3C3CCCC3)C(C)C)c(=O)[nH]c12 (stereo not drawn) | 61.6% (active)
12 | COc1cccc(NC(=O)c2ccc(Cn3cc([N+](=O)[O-])cn3)o2)c1 | -0.63% (inactive)
13 | CCOC(=O)c1sc(NC(=O)CSc2nnc(-c3ccco3)o2)c(C(=O)OCC)c1C | 15.2% (inactive)
